From ChEMBL document CHEMBL3525958 (Drug Metab Dispos, 2013) come the findings set out here.

Data set [1] deals with BCRP. Kind of data set: Efflux ratio of apparent permeability from basolateral to apical side over apical to basolateral side in MDCK2 cells expressing human BCRP at 5 uM by liquid scintillation counting. It is filed as ADME, cell-based, Canis lupus familiaris, MDCK-II. The conditions noted are these: dog. In a few lines:
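MDCKII cells, mock or carrying human BCRP cDNA, were cultured 4 days on transwell inserts, with 10 mM sodium butyrate added 24 h before assay. Cells were pre-incubated 10 min in modified Krebs-Henseleit buffer with 5 mM glucose at 37°C. […] Samples were scintillation counted, and efflux ratio = PcB-A/PcA-B.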

Data set [2] relates to P-glycoprotein (human). Kind of data set: Efflux ratio of apparent permeability from basolateral to apical side over apical to basolateral side in pig LLC-PK1 cells expressing human P-glycoprotein at 5 uM by liquid scintillation counting. It is filed as ADME, cell-based, Sus scrofa.
Data set [3] has as its system BCRP. Kind of data set: Permeability in human Caco2 cells assessed as 11 uM BCRP inhibitor Ko134-mediated inhibition of digoxin at 5 uM by liquid scintillation counting. It is filed as ADME, cell-based. The following applies: Caco-2, with Ko134 11 uM. In a few lines:
(§1)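 Caco-2 monolayers (passages 17–40, 13–22 days post-seeding) were used. Bidirectional transport ran for 2 h at 37°C, shaken at 50 rpm, in HBSS/10 mM HEPES pH 7.4. […] Inhibitors were present in both chambers: ketoconazole or cyclosporin A (20 or 50 µM), Ko134 (1 or 11 µM), or probenecid with the 20 µM runs. Results are % inhibition of efflux ratio.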
For orientation: Caco-2 monolayers are a common model of the intestinal barrier.

Data set [4] concerns P-gp. Description: Apparent permeability in human Caco2 cells assessed as 50 uM P-gp inhibitor cyclosporin A-mediated inhibition of digoxin efflux at 5 uM by liquid scintillation counting. It is filed as ADME, cell-based. The conditions noted are these: Caco-2 cells, with cyclosporin A 50 uM. Summed up: as §1
For data set [5], the system named is P-gp. Description: Apparent permeability in human Caco2 cells assessed as 50 uM P-gp inhibitor ketoconazole-mediated inhibition of digoxin efflux at 5 uM by liquid scintillation counting. The following applies: Caco-2 cells, with ketoconazole 50 uM. Format: ADME, cell-based. Summed up:
as §1

Data set [6] is described as follows: Apparent permeability from apical to basolateral side of human Caco2 cells at 5 uM by liquid scintillation counting. The conditions noted are these: Caco-2.
Data set [7] can be described thus: Apparent permeability from basolateral to apical side of human Caco2 cells at 5 uM by liquid scintillation counting. The conditions noted are these: Caco-2.
Data set [8] is described as follows: Activity at human P-glycoprotein expressed in pig LLC-PK1 cells at 5 uM after 90 mins by liquid scintillation counting. Format: ADME, cell-based.
A short description of data set [9]: Activity at human P-glycoprotein expressed in pig LLC-PK1 cells at 25 uM after 90 mins by liquid scintillation counting. It is filed as ADME, cell-based.
A short description of data set [10]: Activity at human P-glycoprotein expressed in pig LLC-PK1 cells at 50 uM after 90 mins by liquid scintillation counting. It is filed as ADME, cell-based.
The nature of data set [11]: Activity at human P-glycoprotein expressed in pig LLC-PK1 cells at 100 uM after 90 mins by liquid scintillation counting. Format: ADME, cell-based.
The nature of data set [12]: Activity at human P-glycoprotein expressed in pig LLC-PK1 cells assessed as rate of transport at 10 uM after 60 mins by liquid scintillation counting. The conditions noted are these: llc-pk1, 1 h. It is filed as ADME, cell-based. In a few lines: (§2)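 Human P-gp-cDNA LLC-PK1 cells and vector-only (mock) cells were cultured on collagen-coated inserts for 7 days. […] Facilitated rate v = IA/(filter area × time), where IA is the net P-gp-dependent pmol transported.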

Data set [13] in a line: Activity at human P-glycoprotein expressed in pig LLC-PK1 cells assessed as rate of transport at 10 uM after 90 mins by liquid scintillation counting. It is filed as ADME, cell-based. In a few lines:
as §2

Data set [14] in a line: Activity at human P-glycoprotein expressed in pig LLC-PK1 cells assessed as rate of transport at 10 uM after 120 mins by liquid scintillation counting. It is filed as ADME, cell-based. The conditions noted are these: llc-pk1, 2 h. In a few lines:
as §2

A short description of data set [15]: Activity at human P-glycoprotein expressed in pig LLC-PK1 cells assessed as rate of transport at […] after 90 mins by liquid scintillation counting. It is filed as ADME, cell-based.
A short description of data set [16]: Activity at human P-glycoprotein expressed in pig LLC-PK1 cells assessed as rate of transport at 5 uM after 90 mins by liquid scintillation counting. It is filed as ADME, cell-based. Summed up:
as §2

Data set [17] is described as follows: Activity at human P-glycoprotein expressed in pig LLC-PK1 cells assessed as rate of transport at 25 uM after 90 mins by liquid scintillation counting. Format: ADME, cell-based. Summed up:
as §2

Data set [18] is described as follows: Activity at human P-glycoprotein expressed in pig LLC-PK1 cells assessed as rate of transport at 50 uM after 90 mins by liquid scintillation counting. It is filed as ADME, cell-based. Summed up:
as §2

The nature of data set [19]: Activity at human P-glycoprotein expressed in pig LLC-PK1 cells assessed as rate of transport at 100 uM after 90 mins by liquid scintillation counting. Format: ADME, cell-based. In a few lines:
as §2

A short description of data set [20]: Activity at human P-glycoprotein expressed in pig LLC-PK1 cells at 10 uM after 60 mins by liquid scintillation counting. Format: ADME, cell-based. The following applies: llc-pk1, 1 h.
Data set [21] is described as follows: Activity at human P-glycoprotein expressed in pig LLC-PK1 cells at 10 uM after 90 mins by liquid scintillation counting. It is filed as ADME, cell-based.
Data set [22] is described as follows: Activity at human P-glycoprotein expressed in pig LLC-PK1 cells at 10 uM after 120 mins by liquid scintillation counting. It is filed as ADME, cell-based. The conditions noted are these: llc-pk1, 2 h.
Data set [23] in a line: Activity at human P-glycoprotein expressed in pig LLC-PK1 cells at […] after 90 mins by liquid scintillation counting. Format: ADME, cell-based.
Data set [24] relates to BCRP. Kind of data set: in vitro. The following applies: human, Caco-2, with Ko134 11 uM.
Data set [25] is described as follows: Oral bioavailability in rat. The conditions noted are these: in vivo. Format: ADME, organism-based.
Data set [26] is described as follows: Oral bioavailability in dog. Format: ADME, organism-based, Canis lupus familiaris. The following applies: in vivo.
A short description of data set [27]: Oral bioavailability in human. Format: ADME, organism-based. The following applies: in vivo.
Data set [28] in a line: Ratio of drug level in brain to blood in po dosed rat. Format: ADME, organism-based.
The nature of data set [29]: Ratio of Cmax in milk to plasma in lactating rat. It is filed as ADME. The conditions noted are these: female.
Data set [30] can be described thus: Ratio of AUC in milk to plasma in lactating rat. Format: ADME. The conditions noted are these: female, read-out: Ratio AUC.

In general, efflux ratio refers to a quotient of directional permeabilities that is used to spot active efflux. With `COc1cc2nc(N3CCN(C(=O)c4ccco4)CC3)nc(N)c2cc1OC` [PRAZOSIN], the efflux ratio at 5 µM in [1] worked out at 10.
The inhibition is how much of the control response was suppressed. What is called Papp A→B is how fast a substance crosses the layer from the apical side. The term Papp B→A denotes how fast a substance crosses the layer from the basolateral side. For the molecule `C[C@H]1O[C@@H](O[C@H]2[C@@H](O)C[C@H](O[C@H]3[C@@H](O)C[C@H](O[C@H]4CC[C@@]5(C)[C@H](CC[C@@H]6[C@@H]5C[C@@H](O)[C@]5(C)[C@@H](C7=CC(=O)OC7)CC[C@]65O)C4)O[C@@H]3C)O[C@@H]2C)C[C@H](O)[C@@H]1O` [DIGOXIN], the efflux ratio at 5 µM in data set [2] is over 7. Besides, the inhibition at 5 µM in [3] was determined as 50%; in data set [4], 98%; in data set [5], 100%. The Papp A→B at 5 µM in data set [6] worked out at 2.3 ×10⁻⁶ cm/s. Moreover, the basolateral-to-apical permeability (Papp B→A) at 5 µM in [7] came to 20.5 ×10⁻⁶ cm/s.
As to `COc1ccc(-n2nc(C(N)=O)c3c2C(=O)N(c2ccc(N4CCCC[14C]4=O)cc2)CC3)cc1`, the Intrinsic activity in data set [8] was determined as 64 pmol; in data set [9], 548 pmol; in data set [10], 1485 pmol; in data set [11] it was 2772 pmol; in [20], 146 pmol; in data set [21] it was 167 pmol. The Intrinsic activity is listed as 294 pmol in data set [22] and 33 pmol in data set [23]. The Drug transport is recorded as 471 pmol/cm2/hr in data set [12]; 360 pmol/cm2/hr in data set [13]; 474 pmol/cm2/hr in data set [14]; 71 pmol/cm2/hr in data set [15]; 139 pmol/cm2/hr in data set [16]; 1179 pmol/cm2/hr in [17]. Further, the Drug transport is 3194 pmol/cm2/hr in data set [18] and 5962 pmol/cm2/hr in data set [19].
On to `O=C1CN(/N=C/c2ccc([N+](=O)[O-])o2)C(=O)N1` [NITROFURANTOIN], for which the inhibition at 5 µM in [24] was 78%.
As usually defined, the bioavailability is dose-corrected exposure relative to a reference, in per cent. Higher therefore signals much systemic uptake. Regarding `COc1ccc(-n2nc(C(N)=O)c3c2C(=O)N(c2ccc(N4CCCCC4=O)cc2)CC3)cc1` [APIXABAN], the bioavailability in [25] was 30%; in data set [26] it was 70%; in data set [27] it was 50%. Besides, the Kp in data set [28] was under 0.1; in data set [29] it was 8; in data set [30] it was 30.
